Experimental data: ChEMBL document CHEMBL1123277, “Reactive 5'-substituted thymidine derivatives as potential inhibitors of nucleotide biosynthesis” (J Med Chem, 1986)

Legend:
[1] = system: HEp-2; assay: Compound was tested for the cytotoxic concentration that produces 50% inhibition of cloning of H.Ep.-2 cells; type: functional, cell-based; settings: Homo sapiens, read-out: I50
[2] = system: L1210; assay: Compound was tested for the cytotoxic concentration that produces 50% inhibition of L1210 cells; type: functional, cell-based; settings: Mus musculus, read-out: I50
[3] = system: P388; assay: Compound was tested in vivo in […] murine leukemia cells in mice at dose of 200 mg/kg; type: functional; settings: Mus musculus
[4] = Half-life is estimated by TLC; type: ADME
Method in brief: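 Reactivity toward thiol was measured at pH 7. A 0.25–0.5% solution of compound in MeOH was mixed 1:1 with 1% mercaptoethanol in pH 7 buffer. Loss of alkylating activity was followed by TLC with 4-(4-nitrobenzyl)pyridine spray, and the half-life was estimated from this.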

[5] = system: L1210; assay: Compound was tested for the cytotoxic concentration that produces 50% inhibition of L1210 cells.; type: functional, cell-based; settings: Mus musculus, read-out: I50

Structure (SMILES) | IC50 [1] [µM] | IC50 [2] [µM] | ILS at 200 mg/kg [3] [%] | half-life [4] [min] | IC50 [5] [µM]
Cc1cn(C2CC(O)C(CNC(=O)CCl)O2)c(=O)[nH]c1=O (stereo not given) | 25 | 130 | 9 | 180 | 
Cc1cn(C2CC(O)C(CN(C)C(=O)CCl)O2)c(=O)[nH]c1=O (stereo not given) |  |  |  |  | > 120
